In the library only some 3.1% were active in any assay of this set; here they are far more common.
Env fusion inh = inhibitors of HIV-1 Env-driven cell-cell fusion, primary screen, HeLa-JRFL effector, CEM21 target cells, luciferase | inhibition, % at 12.3 µM | 360,000 compounds, 1.1% hits | AID 651610, 2012;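 active = mean replicate inhibition score of at least 50 and every replicate individually at or above 50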
PGC1a acetyl inh = inhibitors of PGC1a acetylation signal, primary screen, cell-based, U2OS, AlphaScreen, inhibitor mode | AlphaScreen anti-acetyl-lysine; with virally co-expressed GCN5 acetyltransferase | inhibition, % at 15.6 µM | 350,000 compounds, 0.17% hits | AID 651687, 2012;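 active = every replicate shows inhibition of at least 40%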
FGF22 binding-1 = binders of human FGF22 protein, primary screen, FGF22 synaptogenesis inhibitor project, biophysical, thermal shift, single point | Fibroblast growth factor 22 (Homo sapiens), Q9HCT0 | recombinant FGF22 thermal shift, SYPRO orange fluorescence; percent of sucrose octasulfate shift, DMSO zero | activity (Tm shift, normalised), % at 9.99 µM | 340,000 compounds, 1.5% hits | AID 651658, 2012;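 active = mean Tm shift, scaled 0 neutral to 100 positive control, at about 1.3% or above, every replicate too, limit read from the data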
Target sequence (Q9HCT0 whole entry, looked up): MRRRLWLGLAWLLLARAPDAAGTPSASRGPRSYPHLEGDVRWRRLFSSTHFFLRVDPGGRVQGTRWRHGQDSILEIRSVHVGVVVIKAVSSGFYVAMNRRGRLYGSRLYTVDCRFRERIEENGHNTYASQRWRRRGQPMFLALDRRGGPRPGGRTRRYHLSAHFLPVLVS
EWS-Fli block = EWS/Fli-driven NR0B1 reporter inhibitors, primary screen, A673 cells, NR0B1 luciferase, luminescence, MLPCN library | viability-normalised | inhibition, % at 12.6 µM | 350,000 compounds, 0.67% hits | AID 651661, 2012;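 active = mean inhibition of at least 50% after viability correction, with every replicate also passing that limit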;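 also: firefly luciferase signal divided by Alamar Blue viability fluorescence both relative to DMSO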
FN deposition inh = inhibitors of fibronectin matrix deposition, primary screen, AH1F cells, Alexa488-fibronectin fluorescence, plate reader; AH1F fibroblasts, overnight; inhibition, % at 12.6 µM; 350,000 compounds, 0.086% hits;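 active = mean inhibition across replicates of 30% or more, regardless of how many single replicates reach that level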
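Material: AH1F fibroblasts assembling fluorescent fibronectin matrix; amount: 10000 AH1F cells/well; medium: DMEM, 2% serum; reagent: Alexa488-fibronectin, 24 nM final in well; dosing: single compound dose, delivered by pin transfer; incubation: 1 h adhesion, overnight exposure; detection: fluorescence after three HBSS washes, excitation 485 nm, emission 525 nm; measure: fibronectin deposition inhibition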
PAX8 inh HTS = inhibitors of PAX8-driven TPO luciferase reporter, primary screen, RMG-I cells, single concentration | SteadyGlo, 24 h | inhibition, % at 12.6 µM | 360,000 compounds, 1.2% hits;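 active = mean replicate inhibition at least 60% with every replicate also reaching 60%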;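 also: luciferase light reporting Pax8 driven TPO promoter activity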
FGF22 binding-2 = binders of human FGF22 protein, dose response, FGF22 synaptogenesis inhibitor project, biophysical, thermal shift, cherry-pick retest. thermal shift activity, °C (ΔTm) at 38 µM. 1,000 compounds, 2% hits. shares compounds with FGF22 binding-1. recombinant FGF22 thermal shift, SYPRO orange fluorescence;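 active = fitted rise in melting shift crosses a set limit at or below the top valid dose tested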
FGF22 TSA = binders of human FGF22 protein, dose response, FGF22 synaptogenesis inhibitor project, biophysical, thermal shift, dry powder; shares compounds with FGF22 binding-1; Thermal shift assay, SYPRO orange, melting temperature shift; Tm shift (activity), % at 38 µM; 50 tested, under 10 active;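 active = compounds whose fitted dose curve of melting temperature shift rises past a set threshold within the tested doses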
SYPRO no-protein = compound-only thermal shift signal without protein, dose response, artefact control for FGF22 binder project, biochemical, cherry-picked samples, RT-PCR instrument; compound-only SYPRO orange thermal shift counter-screen, no protein; AC50, µM (top dose mostly 38 µM); AID 743019, 2013; 1,000 compounds, 2% hits; shares compounds with FGF22 binding-1;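 active = rising signal whose fitted curve reaches the 0.54 level within the top valid dose, showing a melting point, actives reach about 13 µM in these data; inactive = the rest, including activity in the opposite direction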; also: value is where the raw curve crosses a fixed level and not half-maximal
Large screens that a line does not name were inactive (follow-up assays come after a bar, where shown).

Nc1c(C(=O)O)cnc2c(-c3ccc(Cl)cc3)cnn12	none
CC(=NNC(=O)c1ccncc1)c1ccccc1O	none
O=C(COc1ccccc1)NCC(=O)NC1CCCCC1	FGF22 binding-1 1.9 | FGF22 binding-2 inactive | SYPRO no-protein inactive
C[C@H](CO)N1C[C@H](C)[C@H](CN(C)C(=O)Nc2ccccc2)Oc2ccc(NC(=O)Nc3ccc(F)cc3)cc2CC1=O	none (no result: Env fusion inh)
COc1cccc(NC(=O)N(C)C[C@@H]2Oc3cc(-c4ccccc4F)ccc3S(=O)(=O)N([C@H](C)CO)C[C@@H]2C)c1	FGF22 binding-1 4.0 (no result: PAX8 inh HTS) | FGF22 binding-2 inactive | SYPRO no-protein inactive
COc1ccc(C(=O)N=c2sc3ccccc3n2C)cc1OC	FGF22 binding-1 1.6 | FGF22 binding-2 inactive | SYPRO no-protein inactive
COc1ccc(OCCC(=O)OCC(=O)Nc2cccc(S(=O)(=O)N3CCOCC3)c2)cc1	none (no result: PGC1a acetyl inh)
C[C@@H]1CN([C@@H](C)CO)S(=O)(=O)c2ccc(-c3ccc(F)cc3)cc2O[C@@H]1CN(C)C(=O)Nc1ccccc1F	FGF22 binding-1 1.7 (no result: FN deposition inh, PAX8 inh HTS) | FGF22 binding-2 inactive | SYPRO no-protein inactive
COC(=O)C[C@@H]1CC[C@@H]2[C@@H](COc3ccc(NC(=O)c4ccc(F)c(F)c4)cc3C(=O)N2C)O1	FGF22 binding-1 2.3 | FGF22 binding-2 inactive | SYPRO no-protein inactive
COCCNC(=O)C[C@@H]1C=C[C@H](NS(=O)(=O)c2ccc(C)cc2)[C@@H](CO)O1	none
O=C(COC(=O)Cc1ccc(Br)cc1)NC1CC1	none
COc1ccc(S(=O)(=O)N(NC2=NS(=O)(=O)c3ccccc32)C(=O)C(C)C)cc1	FGF22 binding-1 2.6 (no result: PGC1a acetyl inh) | FGF22 binding-2 inactive | SYPRO no-protein inactive
Cc1ccc(NC(=S)NCCc2ccc(F)cc2)c(C)c1	none (no result: FGF22 binding-1, EWS-Fli block)
COCCNC(=O)CCc1nnc2ccc(N3CCC(C)CC3)nn12	FGF22 binding-1 1.6 | FGF22 binding-2 inactive | SYPRO no-protein inactive
Cc1ccc(S(=O)(=O)N(C)/N=C/c2ccc(N(C)C)cc2)cc1	FGF22 binding-1 20.4 | FGF22 binding-2 inactive | SYPRO no-protein inactive
COC(=O)C[C@H]1CC[C@@H]2[C@@H](COc3ccc(NC(=O)Nc4cccc(C#N)c4)cc3C(=O)N2C)O1	FGF22 binding-1 2.0 (no result: Env fusion inh) | FGF22 binding-2 inactive | FGF22 TSA inactive | SYPRO no-protein inactive
OC[C@@H]1[C@H](c2ccc(-c3cccnc3)cc2)[C@H]2CN(Cc3ccccn3)CCCCN12	FGF22 binding-1 1.5 (no result: Env fusion inh) | FGF22 binding-2 inactive | SYPRO no-protein inactive
N/C(=N\NC(=O)c1cccc(F)c1)c1cc2ccccc2oc1=O	none
Cc1ccc(-c2cnc3c(c2)C(=O)N([C@@H](C)CO)C[C@@H](C)[C@H](CN(C)CC2CCOCC2)O3)cc1	none (no result: FN deposition inh, PAX8 inh HTS)
COc1cccc(-c2nc(-c3ccccc3)[nH]c(=O)c2C#N)c1	none (no result: FGF22 binding-1, EWS-Fli block, PAX8 inh HTS)
Cc1[nH]c2ccccc2c1/C=N/NC(=O)c1cccc(F)c1	FGF22 binding-1 2.0 | FGF22 binding-2 inactive | SYPRO no-protein inactive
O=c1c(Cl)c(O)c2cccc3c4ccccc4n1c23	FGF22 binding-1 2.3 (no result: PGC1a acetyl inh, FN deposition inh) | FGF22 binding-2 inactive | SYPRO no-protein inactive
COc1ccc2c3c(n(C)c2c1)[C@H](CO)N(C(=O)c1cccnc1)CC31CN(C(=O)c2cccnc2)C1	none (no result: Env fusion inh, FN deposition inh, PAX8 inh HTS)
C/C=C/c1ccc([C@@H]2[C@H](C#N)N(C(=O)CN3CCOCC3)[C@H]2CO)cc1	FGF22 binding-1 2.3 (no result: Env fusion inh) | FGF22 binding-2 inactive | SYPRO no-protein inactive
COc1cccc(S(=O)(=O)N(C)C[C@H]2Oc3cc(C4=CCCC4)ccc3S(=O)(=O)N([C@@H](C)CO)C[C@@H]2C)c1	none
COCC(=O)N1[C@H](CO)[C@H](c2ccccc2)C12CN(C(=O)c1ccccc1)C2	FGF22 binding-1 1.3 (no result: Env fusion inh) | FGF22 binding-2 inactive | SYPRO no-protein inactive
CO[C@@H]1CN(C)C(=O)c2cc(NC(=O)c3cc(C)on3)ccc2OC[C@@H](C)N(S(=O)(=O)c2ccccc2)C[C@H]1C	none (no result: Env fusion inh, FN deposition inh)
COc1ccc(CN(C)C[C@H]2Oc3ccc(NC(=O)Nc4c(C)noc4C)cc3CC(=O)N([C@H](C)CO)C[C@H]2C)cc1	none (no result: Env fusion inh)
C[C@@H]1CN([C@@H](C)CO)C(=O)Cc2cc(NC(=O)Nc3ccc4c(c3)OCO4)ccc2O[C@H]1CN(C)Cc1ccncc1	none (no result: Env fusion inh, FN deposition inh)
CN1[C@@H]2Cn3c(ccc(C4=CCCC4)c3=O)[C@H]1[C@@H](C(=O)NC1Cc3ccccc3C1)[C@@H]2CO	none (no result: Env fusion inh, FN deposition inh)
Cc1c(/C=N\NC(=O)c2cccc(F)c2)cnn1C	FGF22 binding-1 2.0 | FGF22 binding-2 inactive | SYPRO no-protein inactive
Nc1nc(Nc2cccc(F)c2)nc(NCc2ccco2)c1[N+](=O)[O-]	none
CC(C)C(=O)NC(c1ccc(Cl)cc1Cl)c1ccc2cccnc2c1O (stereo unspecified)	none
NC(=O)CSc1nnc(-c2cccc(S(=O)(=O)N3CCCCC3)c2)o1	none (no result: PGC1a acetyl inh)
COC(=O)C[C@H]1CC[C@@H]2[C@@H](COc3ccc(NC(=O)Nc4ccc(C#N)cc4)cc3C(=O)N2C)O1	FGF22 binding-1 1.3 | FGF22 binding-2 inactive | FGF22 TSA inactive | SYPRO no-protein 2.4µM

Assay outcomes: PubChem BioAssay, Broad Institute
